This is an account of results in ChEMBL document CHEMBL1137699, “Synthesis, antibacterial and anticonvulsant evaluations of some cyclic enaminones” (Eur J Med Chem, 2009).

SMILES strings stand for the structures. Converted amounts (≈) assume the structure as drawn. The source made the active and inactive calls. No cut-off for these calls is given here.

The subject of experiment [1] is Mus musculus. The experiment in a line: Anticonvulsant activity against maximal electroshock-induced seizures in mouse at >100 to 300 mg/kg, ip. More on the design: dose 300 mg/kg. The experiment is classed as functional, organism-based. A general note: Protection in the maximal electroshock model is a classic sign of anticonvulsant action.
Experiment [2] relates to Mus musculus. The experiment in a line: Anticonvulsant activity against subcutaneous pentylenetetrazole-induced seizures in mouse at >100 to 300 mg/kg, ip. Also on record: dose 300 mg/kg. The experiment is classed as functional, organism-based.
Experiment [3] relates to Staphylococcus aureus. The experiment is described as follows: Antibacterial activity against methicillin-susceptible Staphylococcus aureus clinical isolate after 18 hrs by NCCLS M7-A4 method. The experiment is classed as functional. The procedure, abridged: (§1)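 Test compounds dissolved in 80% DMSO in water. Clinical isolates came from a MRSA reference laboratory culture collection. Final inoculum 10^7 CFU/ml, incubated 35 °C for 18 h. MIC taken as the lowest concentration completely inhibiting growth. Reference strains S. aureus ATCC 25923, S. epidermidis ATCC 12228 and E. faecalis ATCC 29212 served as test controls.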

Experiment [4] relates to Staphylococcus aureus. The experiment in a line: Antibacterial activity against methicillin-resistant Staphylococcus aureus clinical isolate after 18 hrs by NCCLS M7-A4 method. The experiment is classed as functional. The method in brief: as §1
The test system of experiment [5] is Staphylococcus. The experiment in a line: Antibacterial activity against methicillin-sensitive coagulase-negative Staphylococcus clinical isolate after 18 hrs by NCCLS M7-A4 method. The experiment is classed as functional. The method in brief:
as §1

In experiment [6] the test system is Staphylococcus. The experiment in a line: Antibacterial activity against methicillin-resistant coagulase-negative Staphylococcus clinical isolate after 18 hrs by NCCLS M7-A4 method. The experiment is classed as functional. The procedure, abridged:
as §1

In experiment [7] the test system is Haemophilus influenzae. The experiment in a line: Antibacterial activity against Haemophilus influenzae clinical isolate after 18 hrs by NCCLS M7-A4 method. The experiment is classed as functional. The method in brief:
(§2)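 Agar dilution on Mueller–Hinton agar with 5% sheep blood, per NCCLS/CLSI. Compounds were dissolved in 80% DMSO in water and tested over 0.12–16. Incubation was 35 °C for 18 h. MIC was read as the lowest concentration completely inhibiting growth. Line 4 used clinical isolates (n = 7 for H. influenzae).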

In experiment [8] the test system is Streptococcus pneumoniae. The experiment is described as follows: Antibacterial activity against Streptococcus pneumoniae clinical isolate after 18 hrs by NCCLS M7-A4 method. Format: functional. The method in brief: as §2
Experiment [9] deals with Enterococcus. The experiment in a line: Antibacterial activity against vancomycin-resistant Enterococcus clinical isolate after 18 hrs by NCCLS M7-A4 method. Format: functional. The procedure, abridged:
as §1

Experiment [10] deals with Enterococcus. The experiment is described as follows: Antibacterial activity against vancomycin-sensitive Enterococcus clinical isolate after 18 hrs by NCCLS M7-A4 method. Format: functional. The method in brief: as §1
In experiment [11] the test system is Escherichia coli. The experiment in a line: Antibacterial activity against Escherichia coli ATCC 25922 after 18 hrs by NCCLS M7-A4 method. The experiment is classed as functional, organism-based. The procedure, abridged: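 Reference E. coli strain tested by NCCLS/CLSI agar dilution. Compounds were in 80% DMSO in water over a 0.12–16 dilution range, incubated at 35 °C for 18 h.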

Experiment [12] deals with Staphylococcus aureus. The experiment in a line: Antibacterial activity against Staphylococcus aureus ATCC 25923 after 18 hrs by NCCLS M7-A4 method. Format: functional, organism-based. The method in brief:
(§3)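 Agar dilution on Mueller–Hinton agar, following NCCLS (now CLSI) guidance. Test compounds were dissolved in 80% DMSO in water and tested at 0.12 to 16. Plates were incubated at 35 °C for 18 h. The MIC was the lowest concentration giving complete growth inhibition.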

The subject of experiment [13] is Staphylococcus epidermidis. The experiment in a line: Antibacterial activity against Staphylococcus epidermidis ATCC 12228 after 18 hrs by NCCLS M7-A4 method. The experiment is classed as functional, organism-based. The procedure, abridged: as §3
Experiment [14] has as its system Enterococcus faecalis. The experiment is described as follows: Antibacterial activity against Enterococcus faecalis ATCC 29212 after 18 hrs by NCCLS M7-A4 method. The experiment is classed as functional, organism-based. The method in brief:
as §3

Experiment [15] deals with Haemophilus influenzae. The experiment is described as follows: Antibacterial activity against Haemophilus influenzae ATCC 49247 after 18 hrs by NCCLS M7-A4 method. The experiment is classed as functional, organism-based. The procedure, abridged: as §2

Regarding `CCOC(=O)C1C(=O)C=C(N2CCCC2)CC1c1ccccc1` (centres undefined), the result in experiment [1] was Active.

For the compound `COC(=O)C1C(=O)C=C(Nc2ccccc2)CC1c1ccccc1` (centres undefined), in experiment [2], the result was Active.

With `O=C1O[C@@H](Cn2ccnn2)CN1c1ccc(N2CCOCC2)c(F)c1`, the MIC in experiment [3] worked out at 0.5 µg/mL (≈ 1.44 µM); in experiment [4] it was 0.5 µg/mL (≈ 1.44 µM); in experiment [5], 1 µg/mL (≈ 2.88 µM); in experiment [6], 0.5 µg/mL (≈ 1.44 µM); in experiment [7], 32 µg/mL (≈ 92.1 µM); in experiment [8] it was 0.5 µg/mL (≈ 1.44 µM). In addition, the MIC in [9] and in [10] was 0.5 µg/mL (≈ 1.44 µM) in each case. Besides, the outcome in [11], in experiment [12], in experiment [13], in experiment [14] and in experiment [15] was inactive.

As for `CCOC(=O)C1C(=O)C=C(N2CCOCC2)CC1C` (centres undefined), the result in experiment [2] was Active.

On to `CC(=O)NC[C@H]1CN(c2ccc(N3CCOCC3)c(F)c2)C(=O)O1` [LINEZOLID], for which the MIC amounted to 0.5 µg/mL (≈ 1.48 µM) in experiment [4]; 0.5 µg/mL (≈ 1.48 µM) in experiment [5]; 0.5 µg/mL (≈ 1.48 µM) in experiment [6]; 8 µg/mL (≈ 23.7 µM) in experiment [7]; 1 µg/mL (≈ 2.96 µM) in experiment [9]; 1 µg/mL (≈ 2.96 µM) in experiment [10]. For the same compound, the outcome in [11], in experiment [12], in [13], in [14] and in experiment [15] was inactive.

As for `CCOC(=O)C1C(=O)C=C(Nc2ccc(Cl)cc2)CC1c1ccccc1` (centres undefined), the result in [1] was Active.

As to `CN[C@H](CC(C)C)C(=O)N[C@H]1C(=O)N[C@@H](CC(N)=O)C(=O)N[C@H]2C(=O)N[C@H]3C(=O)N[C@H](C(=O)N[C@H](C(=O)O)c4cc(O)cc(O)c4-c4cc3ccc4O)[C@H](O)c3ccc(c(Cl)c3)Oc3cc2cc(c3O[C@@H]2O[C@H](CO)[C@@H](O)[C@H](O)[C@H]2O[C@H]2C[C@](C)(N)[C@H](O)[C@H](C)O2)Oc2ccc(cc2Cl)[C@H]1O` [VANCOMYCIN], the MIC was 1 µg/mL (≈ 0.69 µM) in [5]; 2 µg/mL (≈ 1.38 µM) in experiment [6]; above 32 µg/mL in experiment [7]; 0.25 µg/mL (≈ 0.173 µM) in [8]; 8 µg/mL (≈ 5.52 µM) in [9]; 1 µg/mL (≈ 0.69 µM) in experiment [10]. Moreover, the outcome in experiment [11], in experiment [12], in [13], in experiment [14] and in experiment [15] was inactive.
